Measurements taken from paper PMC5650512 (Cell chemical biology, 2017).

Tests used:
AMPKα (p-Thr172) [1] = experiment: AMPKα phosphorylation western blot, MDA-MB-231; format: cell-based; details: 1 µM; 24 hours
MCF-7 cells [2] = experiment: Mitochondrial membrane potential ΔΨm; format: cell-based
Summary of the method: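 JC-1 arm: MCF-7 cells exposed to test compound (20 µM, 4 h), with or without pre-treatment with (±)-14,15-EET (1 µM). Red/green ratio quantified as mean ± S.D. (n=4). TMRE arm: 20,000 cells/well grown overnight, TMRE 500 nM for 30 min at 37 °C, two washes in PBS/0.2% BSA, read Ex 530/Em 590 nm. FCCP (10 µM, 30 min) background subtracted.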

AMPKα (p-Thr172) [3] = experiment: AMPKα Thr172 phosphorylation western blot, MCF-7; format: cell-based
MDA-MB-231 cells = experiment: Mitochondrial membrane potential ΔΨm; format: cell-based
MCF-7 cells [4] = experiment: OCR and ECAR, XF Extracellular Flux Analyzer, MCF-7; format: cell-based
[5] = tested on: STAT3-Tyr705, p70 S6 Kinase-Thr389, mTOR-Ser2448, ERK1/2 phosphorylation; experiment: Western blot time course of signaling proteins, MCF-7; format: cell-based; details: 20 µM
MCF-7 cell line = experiment: MCF-7 cell proliferation; format: cell-based; details: for Abrogation of biguanide growth inhibition by (±)-14,15-EET: (±)-14,15-EET 1 µM, MTT at 24 hours
CYP2J2 = target: T1, CYP2J2 (Homo sapiens, UniProt P51589); experiment: CYP2J2 AA epoxygenase activity; format: biochemical; details: data not shown
T1 sequence (P51589 1-502): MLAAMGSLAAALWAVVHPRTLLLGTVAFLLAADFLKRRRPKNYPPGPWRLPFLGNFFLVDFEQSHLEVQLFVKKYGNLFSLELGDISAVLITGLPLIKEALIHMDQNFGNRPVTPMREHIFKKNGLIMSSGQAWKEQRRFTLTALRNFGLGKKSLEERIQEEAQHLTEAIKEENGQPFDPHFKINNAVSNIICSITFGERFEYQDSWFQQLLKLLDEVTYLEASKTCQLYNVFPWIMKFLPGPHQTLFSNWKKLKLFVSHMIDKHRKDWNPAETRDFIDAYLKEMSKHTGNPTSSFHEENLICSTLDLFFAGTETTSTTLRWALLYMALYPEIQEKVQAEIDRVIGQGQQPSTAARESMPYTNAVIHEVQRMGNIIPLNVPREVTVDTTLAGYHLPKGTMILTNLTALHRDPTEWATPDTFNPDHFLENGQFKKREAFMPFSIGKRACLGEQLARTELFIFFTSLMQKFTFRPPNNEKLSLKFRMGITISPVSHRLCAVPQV

[6] = Plasma concentration after ip dosing; format: in vivo, mice; details: female, athymic nude (Foxn1nu/Foxn1nu), mouse, 4 mg/kg/day
T47D cell line = experiment: T47D cell growth; format: cell-based
MCF-7 cells [7] = experiment: Cellular ATP by luminescent assay; format: cell-based; details: 6 hours, 10% serum
Summary of the method: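 Cells seeded in 96-well plates and exposed to vehicle or test compound. Lysis solution added with 5 min orbital shaking, then luciferase/luminescent substrate; 10 min in the dark before reading luminescence. ATP was quantified against a standard curve of known ATP concentrations.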

MDA-MB-231 cell line = experiment: MDA-MB-231 cell growth; format: cell-based
[8] = tested on: AMPKα in MDA-MB-231 tumors; experiment: Signaling proteins in MDA-MB-231 xenograft tumors; parameters: species or system mice; details: in vivo
[9] = tested on: mTOR, PKC-ζ/λ, AMPKα in MCF-7 tumors; experiment: Signaling proteins in MCF-7 xenograft tumors; format: in vivo, mice
[10] = tested on: MDA-MB-435/LCC6 cell line; experiment: MDA-MB-435/LCC6 cell growth; format: cell-based; details: data not shown
CYP3A4 = CYP3A4 (Homo sapiens, UniProt P08684); experiment: Microsomal CYP3A4-mediated EET biosynthesis; format: biochemical; details: IC50, inhibition of CYP3A4-mediated synthesis of (±)-14,15-EET, 30 minutes exposure
[11] = tested on: MCF-7 mammary fat pad xenograft; experiment: MCF-7 orthotopic mammary fat pad xenograft
[12] = tested on: cytochrome P450 reductase (CPR); experiment: Rate of reduction of cytochrome c by CPR; format: biochemical
Summary of the method: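 Run in a quartz cuvette with 1 mL 0.3 M potassium phosphate, pH 8.3, containing cytochrome c (62 μM) and NADPH (50 μM). Reaction started by adding CPR (final 0.2 mg/mL). Absorbance at 550 followed in real time.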

MCF-7 cells [13] = experiment: Cellular EET levels by LC-ESI/MRM/MS; format: cell-based; details: 5 mM, 6 hours; P<0.05 for each regioisomer
[14] = metformin 2.5 or 5 mM, over 5 hours

Chain of CYP3A4 (P08684 whole entry): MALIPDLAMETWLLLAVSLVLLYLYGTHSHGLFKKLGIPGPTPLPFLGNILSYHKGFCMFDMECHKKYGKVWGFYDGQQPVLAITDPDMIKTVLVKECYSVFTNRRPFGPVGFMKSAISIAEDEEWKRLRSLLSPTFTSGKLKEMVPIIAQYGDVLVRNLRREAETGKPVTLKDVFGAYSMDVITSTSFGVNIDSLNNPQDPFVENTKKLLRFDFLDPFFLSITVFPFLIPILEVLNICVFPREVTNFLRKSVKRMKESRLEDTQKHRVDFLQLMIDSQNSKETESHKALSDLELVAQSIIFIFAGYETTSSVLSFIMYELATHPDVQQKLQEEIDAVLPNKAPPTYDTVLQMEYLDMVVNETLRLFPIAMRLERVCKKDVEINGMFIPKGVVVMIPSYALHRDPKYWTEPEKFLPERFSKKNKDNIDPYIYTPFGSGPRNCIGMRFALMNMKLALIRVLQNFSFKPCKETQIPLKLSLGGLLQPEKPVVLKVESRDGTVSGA

CCCCCC1OC1C/C=C\C/C=C\C/C=C\CCCC(=O)O (racemic) [(±)-14,15-EET, (±)-14,15-(5Z,8Z,11Z)-EET, reference compound]
Effect on AMPK phosphorylation (AMPKα (p-Thr172) [1]): no effect | Effect on ΔΨm alone (JC-1) (MCF-7 cells [2]; 1 µM, relative to control): increased mitochondrial cross membrane potential | Rescue of HBB-reduced ΔΨm by pre-treatment (MCF-7 cells [2]; (±)-14,15-EET 1 µM, HBB 20 µM): partly rescued | Effect on pAMPKα (Thr172) phosphorylation (AMPKα (p-Thr172) [3]; 1 µM, 6 and 24 hours): suppression of pAMPKα phosphorylation | Rescue of HBB-reduced ΔΨm by pre-treatment (MDA-MB-231 cells; exogenous (±)-14,15-EET, HBB 20 µM): partly rescued

CCCCCC1OC1CCCCCCC/C=C\CCCC(=O)O (racemic) [(±)-14,15-EEZE]
Effect on AMPKα activation (AMPKα (p-Thr172) [3]; associated with OCR suppression): early activation | Effect on ECAR (MCF-7 cells [4]; 1.0 µM): suppressed | Effect on OCR (MCF-7 cells [4]; 1.0 µM): suppressed

NC(=O)c1ncn([C@@H]2O[C@H](CO)[C@@H](O)[C@H]2O)c1N [AICAR]
Effect on ECAR (MCF-7 cells [4]; AICAR 100 µM): increased | Effect on OCR (MCF-7 cells [4]; AICAR 100 µM): increased

CCCCCCNC(=N)NC(=N)NCc1ccccc1 [HBB, N1-hexyl-N5-benzyl-biguanide]
Effect on ΔΨm (JC-1) (MCF-7 cells [2]; 20 µM for 4 hours): rapid reduction of ΔΨm | Effect on ΔΨm (TMRE, non-quenching conditions) (MCF-7 cells [2]; TMRE 500 nM): inhibit ΔΨm in a dose dependent fashion | Effect on mTOR, S6 kinase and ERK ([5]; by 24 hours, presence or absence of serum): Significant inhibition | Effect on p70 S6 kinase ([5]; independent of serum starvation): rapid and transient activation of p70 S6 kinase at 30 minutes | Effect on Stat3 phosphorylation ([5]; presence of serum): inhibited Stat3 phosphorylation | Effect on pAMPKα (AMPKα (p-Thr172) [3]; 20 µM): activated pAMPKα within 30 minutes | Abrogation of HBB growth inhibition by EET analog C22 (MCF-7 cell line): partially abrogated HBB inhibition | Abrogation of biguanide growth inhibition by (±)-14,15-EET (MCF-7 cell line): part of the inhibition | Inhibition of AA epoxygenase activity of CYP2J2 (CYP2J2; microsomal): did not inhibit | concentration at 1 h [6]: 530 nM | Abrogation of HBB growth inhibition by (±)-14,15-EET (T47D cell line): abrogated most of the HBB inhibition | Reduction of ATP (MCF-7 cells [7]; HBB): 30% | Abrogation of HBB growth inhibition by EETs (MDA-MB-231 cell line): failed to counteract HBB inhibition | Rescue from HBB inhibition by N-acetyl-cysteine (NAC) (MDA-MB-231 cell line): rescued by the antioxidant N-acetyl-cysteine (NAC) | AMPKα activation in tumors [8]: did activate AMPKα | Intratumoral PKC-ζ/λ phospho-threonine 410/403 (RPPA) ([9]; HBB 4 mg/kg/day vs. PBS, P=0.000119): reduction of PKC-ζ/λ phospho-threonine 410/403 | Intratumoral mTOR (RPPA) ([9]; HBB 4 mg/kg/day vs. PBS, P=4.06×10^−6): reduction of mTOR | AMPKα activation in tumors ([9]; in vivo): failed to activate AMPKα | Abrogation of HBB growth inhibition by EETs [10]: failed to counteract HBB inhibition | IC50 (CYP3A4): 9.5 µM | Tumor size vs. vehicle ([11]; 4 mg/kg/day, Gompertzian fitting P=0.0354): smaller than the vehicle-treated from day 8 onward | Hepatic or cardiac toxicities by post-mortem histopathology ([11]; 6 mg/kg ip 4 days per week): no HBB-related hepatic or cardiac toxicities | Tumor size ([11]; 6 mg/kg ip 4 days per week (24 mg/kg/week), P=0.039): reduced tumor size | Tumor weights at the end point relative to vehicle ([11]; 6 mg/kg ip 4 days per week, P=0.034): half | Minimal effective dose (MED) ([11]; ip daily beginning the day after tumor cell implantation): 4 mg/kg | Effect on ΔΨm (JC-1) (MDA-MB-231 cells; 20 µM for 4 hours): rapid reduction of ΔΨm | Potency of OCR inhibition compared to metformin (MCF-7 cells [4]): > 250 fold | Effect on ECAR (MCF-7 cells [4]; HBB 20 and 40 µM): transient spike of ECAR, followed by inhibition without recovery | Effect on OCR (MCF-7 cells [4]; HBB 20 and 40 µM): rapid, dose-dependent reduction of OCR within 15 minutes

CCCCNC(=N)NC(=N)N [buformin]
Abrogation of biguanide growth inhibition by (±)-14,15-EET (MCF-7 cell line): part of the inhibition

CN(C)C(=N)N=C(N)N [metformin]
Abrogation of biguanide growth inhibition by (±)-14,15-EET (MCF-7 cell line): abrogated most of the growth inhibition | Inhibition of transfer of electrons from CPR (rate of reduction of cytochrome c) [12]: does not inhibit | Inhibition of AA epoxygenase activity of CYP2J2 (CYP2J2; 0.75, […] or 3 mM): not inhibited | Intracellular EET levels (MCF-7 cells [13]): reduced | Effect on cellular ATP (MCF-7 cells [7]; metformin, normalized to cell number): no effect | Effect on ECAR (MCF-7 cells [4]; [14]): transient ECAR spike, followed by suppression of ECAR | Effect on OCR (MCF-7 cells [4]; [14]): marginal suppression of OCR

[H]/N=C(/N)N/C(=N/[H])NCCc1ccccc1 [phenformin]
Abrogation of biguanide growth inhibition by (±)-14,15-EET (MCF-7 cell line): part of the inhibition
